≈ marks a conversion by molar mass, not a printed value.

Type in all cases: functional, cell-based
One assay concerns MC-38. The assay can be described thus: In vitro antiproliferative activity against colon 38 murine adenocarcinoma. The following applies: Mus musculus. The essentials: (§1)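 RPMI1640 with 10% FBS; seeded at 2.5×10³ cells/well for KB and colon 38, 1.25×10³ cells/well for P388; preincubated 24 h at 37 °C, 5% CO2. DMSO stocks were diluted 3-fold serially in medium, with 200 μg/mL the top dilution. Exposure was continuous for 3 days, then MTT for 1–2 h. Formazan was read in DMSO at 540/660 nm, and IC50 was taken by least squares.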

A further assay relates to KB. The assay can be described thus: Antiproliferative activity against KB human nasopharynx carcinoma in vitro. The essentials: as §1
The next assay relates to P388. The assay can be described thus: Antiproliferative activity against P388 murine leukemia in vitro. The following applies: Mus musculus. The essentials: as §1

On to `N#Cc1ccccc1S(=O)(=O)Nc1cccc2c(C#N)c[nH]c12`, for which the IC50 turned out to be 2.8 µg/mL (≈ 8.69 µM) in the assay on MC-38, 61 µg/mL (≈ 189 µM) in the assay with KB and 14 µg/mL (≈ 43.4 µM) in the assay on P388.

As for `CS(=O)(=O)Nc1cccc(S(=O)(=O)Nc2cccc3c(Cl)c[nH]c23)c1`, the IC50 in the assay with MC-38 worked out at 1.5 µg/mL (≈ 3.75 µM); with KB, 26 µg/mL (≈ 65 µM); with P388 it was 4.8 µg/mL (≈ 12 µM).

Consider `COc1ccc(S(=O)(=O)Nc2cccc3c(C#N)c[nH]c23)cc1`, for which the IC50 in the assay on MC-38 was 0.17 µg/mL (≈ 0.519 µM); in the assay with KB it was 1.4 µg/mL (≈ 4.28 µM); in the assay with P388 it was 0.17 µg/mL (≈ 0.519 µM).

For `CS(=O)(=O)Nc1ccccc1S(=O)(=O)Nc1cccc2c(Cl)c[nH]c12`, the IC50 came out at 45 µg/mL (≈ 113 µM) in the assay with MC-38, 18 µg/mL (≈ 45 µM) with KB and 18 µg/mL (≈ 45 µM) with P388.

As for `N#Cc1cccc(S(=O)(=O)Nc2cccc3c(C#N)c[nH]c23)c1`, the IC50 with MC-38 is 0.09 µg/mL (≈ 0.279 µM); in the assay on KB, 8.2 µg/mL (≈ 25.4 µM); with P388, 0.2 µg/mL (≈ 0.62 µM).

For the compound `O=C(O)c1ccc(S(=O)(=O)Nc2cccc3c(Cl)c[nH]c23)cc1`, the IC50 with MC-38, in the assay on KB and in the assay on P388 was > 100 µg/mL in each case.

With `NC(=O)c1ccc(S(=O)(=O)Nc2cccc3c(Cl)c[nH]c23)cc1`, the values for the IC50 with MC-38, in the assay with KB and in the assay on P388 were 0.19 µg/mL (≈ 0.543 µM), 21 µg/mL (≈ 60 µM) and 0.87 µg/mL (≈ 2.49 µM), respectively.

For the compound `CS(=O)(=O)Nc1ccc(S(=O)(=O)Nc2cccc3c(C#N)c[nH]c23)cc1`, the IC50 in the assay on MC-38 was 1.2 µg/mL (≈ 3.07 µM); in the assay with KB, 15 µg/mL (≈ 38.4 µM); in the assay with P388, 3.5 µg/mL (≈ 8.96 µM).

As for `CS(=O)(=O)Nc1ccc(S(=O)(=O)Nc2cccc3c(Cl)c[nH]c23)cc1`, the IC50 in the assay on MC-38 turned out to be 0.26 µg/mL (≈ 0.65 µM); in the assay on KB, 12 µg/mL (≈ 30 µM); in the assay with P388, 1.6 µg/mL (≈ 4 µM).

Turning to `NS(=O)(=O)Cc1ccc(S(=O)(=O)Nc2cccc3c(Cl)c[nH]c23)cc1`, the values for the IC50 in the assay with MC-38, in the assay with KB and in the assay with P388 were 0.12 µg/mL (≈ 0.3 µM), 13 µg/mL (≈ 32.5 µM) and 0.15 µg/mL (≈ 0.375 µM), respectively.

`Cc1ccc(S(=O)(=O)Nc2cccc3cc[nH]c23)cc1`: the IC50 in the assay with MC-38 was determined as 2.4 µg/mL (≈ 8.38 µM); in the assay on KB, 2.2 µg/mL (≈ 7.68 µM); in the assay with P388 it was 4.3 µg/mL (≈ 15 µM).

With `COc1ccc(S(=O)(=O)Nc2cccc3c(Cl)c[nH]c23)cc1`, the IC50 in the assay on MC-38 stood at 0.2 µg/mL (≈ 0.594 µM); in the assay with KB it was 0.55 µg/mL (≈ 1.63 µM); in the assay on P388 it was 0.76 µg/mL (≈ 2.26 µM).

Regarding `Nc1ccc(S(=O)(=O)Nc2cccc3cc[nH]c23)cc1`, the IC50 was 6.1 µg/mL (≈ 21.2 µM) in the assay on MC-38, 36 µg/mL (≈ 125 µM) in the assay with KB and 14 µg/mL (≈ 48.7 µM) in the assay with P388.

Consider `Nc1ccc(S(=O)(=O)Nc2cccc3c(Cl)c[nH]c23)cc1`, for which the IC50 in the assay on MC-38 came to 0.23 µg/mL (≈ 0.715 µM); in the assay on KB, 10 µg/mL (≈ 31.1 µM); in the assay on P388 it was 0.81 µg/mL (≈ 2.52 µM).

For `N#Cc1ccc(S(=O)(=O)Nc2cccc3c(Cl)c[nH]c23)cc1`, the IC50 is 0.13 µg/mL (≈ 0.392 µM) with MC-38, 11 µg/mL (≈ 33.2 µM) in the assay with KB and 1.4 µg/mL (≈ 4.22 µM) in the assay on P388.

As for `COc1ccc(S(=O)(=O)Nc2cccc3cc[nH]c23)cc1`, the values for the IC50 in the assay with MC-38, in the assay on KB and in the assay on P388 were 1.5 µg/mL (≈ 4.96 µM), 0.67 µg/mL (≈ 2.22 µM) and 1.1 µg/mL (≈ 3.64 µM), respectively.

As to `O=S(=O)(Nc1cccc2cc[nH]c12)c1ccc(Cl)cc1`, the IC50 in the assay on MC-38 is 7 µg/mL (≈ 22.8 µM); in the assay on KB it was 6 µg/mL (≈ 19.6 µM); with P388, 6 µg/mL (≈ 19.6 µM).

As for `CNS(=O)(=O)c1ccc(S(=O)(=O)Nc2cccc3c(Cl)c[nH]c23)cc1`, the IC50 in the assay on MC-38 was 0.24 µg/mL (≈ 0.6 µM); with KB it was 15 µg/mL (≈ 37.5 µM); in the assay with P388 it was 0.9 µg/mL (≈ 2.25 µM).

As to `N#Cc1ccc(S(=O)(=O)Nc2cccc3cc[nH]c23)cc1`, the IC50 in the assay with MC-38 came out at 1.8 µg/mL (≈ 6.05 µM); in the assay on KB, 8.5 µg/mL (≈ 28.6 µM); with P388, 4.2 µg/mL (≈ 14.1 µM).

Regarding `N#Cc1c[nH]c2c(NS(=O)(=O)c3ccc(C(N)=O)cc3)cccc12`, the values for the IC50 with MC-38, in the assay on KB and in the assay on P388 were 0.68 µg/mL (≈ 2 µM), 15 µg/mL (≈ 44.1 µM) and 2.5 µg/mL (≈ 7.35 µM), respectively.

Take `N#Cc1ccc(S(=O)(=O)Nc2cccc3c(C#N)c[nH]c23)cc1`: the half-maximal inhibitory concentration (IC50) in the assay on MC-38 is 0.12 µg/mL (≈ 0.372 µM); in the assay on KB it was 33 µg/mL (≈ 102 µM); in the assay with P388, 0.53 µg/mL (≈ 1.64 µM).

Take `N#Cc1c[nH]c2c(NS(=O)(=O)c3ccc(C(=O)O)cc3)cccc12`: the IC50 with MC-38, in the assay on KB and in the assay on P388 was > 100 µg/mL each time.

In the case of `N#Cc1c[nH]c2c(NS(=O)(=O)c3ccc(N)cc3)cccc12`, the IC50 is 0.28 µg/mL (≈ 0.896 µM) in the assay with MC-38, 4.4 µg/mL (≈ 14.1 µM) in the assay on KB and 0.72 µg/mL (≈ 2.31 µM) in the assay with P388.

In turn, `COc1ccc(S(=O)(=O)Nc2cccnc2Nc2ccc(O)cc2)cc1` [ABT-751] showed an IC50 in the assay on P388 of 0.32 µg/mL (≈ 0.862 µM).

As for `NS(=O)(=O)c1ccc(S(=O)(=O)Nc2cccc3c(Cl)c[nH]c23)cc1` [INDISULAM], the IC50 amounted to 0.1 µg/mL (≈ 0.259 µM) in the assay on MC-38, 4.4 µg/mL (≈ 11.4 µM) in the assay with KB and 0.45 µg/mL (≈ 1.17 µM) in the assay on P388.

In general, IC50 refers to the point on the concentration scale where inhibition reaches its midpoint. The low end stands for higher potency, the high end for lower potency.

(Values after ChEMBL document CHEMBL1132278, “Discovery of novel antitumor sulfonamides targeting G1 phase of the cell cycle” (J Med Chem, 1999).)
